# Test results reported in ChEMBL document CHEMBL4811313, “Himalaquinones A-G, Angucyclinone-Derived Metabolites Produced by the Himalayan Isolate Streptomyces sp. PU-MM59” (J Nat Prod, 2021).
# Activity calls are given as the source filed them. No cut-off for these calls is given here.
# How the values were obtained:
# [1] = target: Eukaryotic translation initiation factor 4E-binding protein 1 (Homo sapiens) (UniProt Q13541); assay: Inhibition of 4E-BP1 phosphorylation in human HCT116 cells at 2 uM after 6 hrs by Western blot analysis; type: cell-based; conditions: HCT-116
# Eukaryotic translation initiation factor 4E-binding protein 1 (Homo sapiens), sequence (Q13541 whole entry): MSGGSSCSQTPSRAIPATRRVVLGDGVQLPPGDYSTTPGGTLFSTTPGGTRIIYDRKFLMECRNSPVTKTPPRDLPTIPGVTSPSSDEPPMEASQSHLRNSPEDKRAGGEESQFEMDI
# Summary of the method: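 HCT116 cells were treated 6 h with 2 μM compound or with DMSO as negative control. Lysate was run on SDS-PAGE, blotted to PVDF and probed for phospho-4E-BP1 (Thr37/46, Ser65, Thr70), with chemiluminescent detection.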
# [2] = tested on: A549; assay: Cytotoxicity against human A549 cells assessed as reduction in cell viability after 72 hrs by resazurin dye based fluorescence analysis; type: functional; conditions: A549, 72 h
# Summary of the method: (§1)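 A549 (non-small-cell lung) and PC3 (prostate) human cancer cells from ATCC. Viability was read after 72 h, in triplicate. Runs were either a single 80 μM concentration or a dose-response. Actinomycin D served as the positive control.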
# [3] = tested on: PC-3; assay: Cytotoxicity against human PC3 cells assessed as reduction in cell viability after 72 hrs by resazurin dye based fluorescence analysis; type: functional; conditions: PC-3, 72 h; summary of the method: as §1
# [4] = tested on: Salmonella enterica; assay: Antibacterial activity against Salmonella enterica ATCC 10708 at <= 133 uM incubated for 16 hrs; type: functional, organism-based; conditions: dose microM <=133, time 16.0 hrs
# Summary of the method: (§2)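 Microbial strains from ATCC or NRRL, tested in triplicate with a top concentration of 133 μM. Positive controls were kanamycin and ampicillin (S. aureus, M. luteus, S. enterica, E. coli) and amphotericin B (S. cerevisiae).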
# [5] = tested on: A549; assay: Cytotoxicity against human A549 cells assessed as reduction in cell viability at 80 uM after 72 hrs by resazurin dye based fluorescence analysis; type: functional; summary of the method: as §1
# [6] = tested on: Bacillus spizizenii; assay: Antibacterial activity against Bacillus subtilis ATCC 6633 at <= 133 uM incubated for 16 hrs; type: functional, organism-based; conditions: dose microM <=133, time 16.0 hrs; summary of the method: as §2
# [7] = tested on: Mycolicibacterium aurum; assay: Antibacterial activity against Mycobacterium aurum ATCC 23366 at <= 133 uM incubated for 16 hrs; type: functional, organism-based; conditions: dose microM <=133, time 16.0 hrs; summary of the method: as §2
# [8] = tested on: Micrococcus luteus; assay: Antibacterial activity against Micrococcus luteus NRRL B-287 at <= 133 uM incubated for 16 hrs; type: functional, organism-based; conditions: dose microM <=133, time 16.0 hrs; summary of the method: as §2
# [9] = tested on: PC-3; assay: Cytotoxicity against human PC3 cells assessed as reduction in cell viability at 80 uM after 72 hrs by resazurin dye based fluorescence analysis; type: functional; summary of the method: as §1
# [10] = tested on: Saccharomyces cerevisiae; assay: Antifungal activity against Saccharomyces cerevisiae ATCC 204508 at <= 133 uM after 16 hrs; type: functional, organism-based; conditions: dose microM <=133, time 16.0 hrs; summary of the method: as §2
# [11] = tested on: Escherichia coli; assay: Antibacterial activity against Escherichia coli NRRL B-3708 at <= 133 uM incubated for 16 hrs; type: functional, organism-based; conditions: dose microM <=133, time 16.0 hrs; summary of the method: as §2
# [12] = tested on: Staphylococcus aureus; assay: Antibacterial activity against Staphylococcus aureus ATCC 6538 at <= 133 uM incubated for 16 hrs; type: functional, organism-based; conditions: dose microM <=133, time 16.0 hrs; summary of the method: as §2
# [13] = Toxicity in axolotl embryo at 10 uM after 7 days by tail regeneration assay; conditions: ambystoma mexicanum, 168 h, time 7 day
# Summary of the method: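 Stage 42 axolotl embryos were hatched manually, anesthetized with benzocaine and given 2 mm tail amputations. They were reared at 18–19 °C in artificial pond water with compound (10 μM; one compound at 1.0 μM) in 0.1% final DMSO. Regeneration was imaged at 0 and 7 days postamputation. DMSO was the negative control and geldanamycin the positive control.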
# [14] = Toxicity in axolotl embryo at 1 uM after 7 days by tail regeneration assay; conditions: ambystoma mexicanum, 168 h, time 7 day
# Summary of the method: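 Stage 42 embryos manually hatched, anaesthetised with benzocaine, given 2 mm tail amputations, then reared with or without test agent in artificial pond water at 18–19 °C for 7 days postamputation. Imaged at 0 and 7 DPA. Agents dissolved in DMSO, 0.1% final DMSO. Vehicle served as negative control, geldanamycin as positive control.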
inhibition [1],Compound,IC50 [2] [nM],IC50 [3] [nM],Activity [4],Activity [6],Activity [7],Activity [8],Activity [10],Activity [11],Activity [12],Activity [13],further results
Active,Cc1cc(O)c2c(c1)C[C@@H](O)C1=C2C(=O)c2cccc(O[C@H]3C[C@@H](O)[C@H](O[C@H]4C[C@@H](O[C@H]5CC[C@H](O[C@H]6CC[C@H](O[C@H]7C[C@@H](O[C@H]8CC[C@H](O)[C@H](C)O8)[C@H](O)[C@@H](C)O7)[C@@H](C)O6)[C@H](C)O5)[C@H](O)[C@@H](C)O4)[C@@H](C)O3)c2C1=O,< 500,< 500,,,,,,,,,
,COc1cccc2c1C(=O)c1cc(O)c(/C=C(/C)CC(=O)O)c(O)c1C2=O,,,inactive,inactive,inactive,inactive,inactive,inactive,inactive,,Activity [5]: inactive; Activity [9]: inactive
,COc1cccc2c1C(=O)c1ccc(/C=C(\C)CC(=O)O)c(O)c1C2=O,,,inactive,inactive,inactive,inactive,inactive,inactive,inactive,,Activity [5]: inactive; Activity [9]: inactive
,Cc1cc(O)c2c3c(ccc2c1)C(=O)c1c(O[C@H]2C[C@@H](O)[C@H](O[C@H]4C[C@@H](O[C@H]5CC[C@H](O[C@H]6C[C@@H](O)[C@H](O[C@H]7C[C@@H](O)[C@H](O)[C@@H](C)O7)[C@@H](C)O6)[C@H](C)O5)[C@H](O)[C@@H](C)O4)[C@@H](C)O2)cccc1C3=O [LANDOMYCIN M],,,,,,,,,,Toxic,
Active,C[C@@H]1O[C@@H](O[C@H]2CC[C@H](O[C@@]3(C)CC(=O)[C@]4(O)C5=C(C=C[C@]4(O)C3)C(=O)c3c(ccc([C@H]4C[C@@H](O)[C@H](O[C@H]6CC[C@H](O)[C@H](C)O6)[C@@H](C)O4)c3O)C5=O)O[C@H]2C)C=CC1=O [SAQUAYAMYCIN K],< 500,< 500,,,,,,,,,
,C[C@@H]1O[C@H]2O[C@H]3[C@@H](C)O[C@@H](c4ccc5c(c4O)C(=O)C4=C(C5=O)[C@@]5(O)C(=O)C[C@](C)(O)C[C@@]5(O)C=C4)C[C@H]3O[C@H]2CC1=O,,,,,,,,,,Non-Toxic,
Active,Cc1cc(O)c2c(c1)C[C@@H](O)C1=C2C(=O)c2c(O)ccc(O[C@H]3C[C@@H](O)[C@H](O[C@H]4C[C@@H](O[C@H]5CC[C@H](O[C@H]6C[C@@H](O)[C@H](O[C@H]7C[C@@H](O[C@H]8CC[C@H](O)[C@H](C)O8)[C@H](O)[C@@H](C)O7)[C@@H](C)O6)[C@H](C)O5)[C@H](O)[C@@H](C)O4)[C@@H](C)O3)c2C1=O [LANDOMYCIN A],< 500,< 500,,,,,,,,,
Active,C[C@@H]1O[C@H]2O[C@H]3[C@@H](C)O[C@@H](c4ccc5c(c4O)C(=O)C4=C(C5=O)[C@@]5(O)C(=O)C[C@](C)(O[C@H]6CC[C@H](O[C@H]7CC[C@H](O)[C@H](C)O7)[C@H](C)O6)C[C@@]5(O)C=C4)C[C@H]3O[C@H]2CC1=O,< 500,< 500,,,,,,,,Non-Toxic,
Active,Cc1cc(O)c2c3c(ccc2c1)C(=O)c1c(O[C@H]2C[C@@H](O)[C@H](O[C@H]4C[C@@H](O[C@H]5CC[C@H](O[C@H]6CC[C@H](O[C@H]7C[C@@H](O[C@H]8CC[C@H](O)[C@H](C)O8)[C@H](O)[C@@H](C)O7)[C@@H](C)O6)[C@H](C)O5)[C@H](O)[C@@H](C)O4)[C@@H](C)O2)cccc1C3=O,< 500,< 500,,,,,,,,,
,C[C@@H]1O[C@@H](O[C@H]2CC[C@H](O[C@@]3(C)CC(=O)[C@]4(O)C5=C(C=C[C@]4(O)C3)C(=O)c3c(ccc([C@H]4C[C@H]6O[C@H]7CC(=O)[C@H](C)O[C@H]7O[C@H]6[C@@H](C)O4)c3O)C5=O)O[C@H]2C)C(N)=CC1=O,,,,,,,,,,Non-Toxic,
,C[C@@H]1O[C@@H](O[C@H]2CC[C@H](O[C@@]3(C)CC(=O)[C@]4(O)C5=C(C=C[C@]4(O)C3)C(=O)c3c(ccc([C@H]4C[C@@H](O)[C@H](O)[C@@H](C)O4)c3O)C5=O)O[C@H]2C)C=CC1=O [SAQUAYAMYCIN G],,,,,,,,,,Non-Toxic,
,C[C@@H]1O[C@@H](O[C@H]2CC[C@H](O[C@@]3(C)CC(=O)[C@]4(O)C5=C(C=C[C@]4(O)C3)C(=O)c3c(ccc([C@H]4C[C@@H](O)[C@H](O[C@@H]6O[C@@H](C)C(=O)C=C6N)[C@@H](C)O4)c3O)C5=O)O[C@H]2C)C=CC1=O [SAQUAYAMYCIN I],,,,,,,,,,Non-Toxic,
,COc1cccc2c1C(=O)c1ccc(/C=C(/C)CC(=O)O)c(O)c1C2=O,,,inactive,inactive,inactive,inactive,inactive,inactive,inactive,,Activity [5]: inactive; Activity [9]: inactive
,C/C(=C/c1c(O)cc2c(c1O)C(=O)c1cccc(O)c1C2=O)CC(=O)O,,,inactive,inactive,inactive,inactive,inactive,inactive,inactive,,Activity [5]: inactive; Activity [9]: inactive
,CC(=O)OC(=O)C(O)/C(C)=C\c1c(O)cc2c(c1O)C(=O)c1cccc(O)c1C2=O (stereo unspecified),,,inactive,inactive,inactive,inactive,inactive,inactive,inactive,,Activity [5]: inactive; Activity [9]: inactive
,Cc1cc(O)c2c3c(ccc2c1)C(=O)c1c(O[C@H]2C[C@@H](O)[C@H](O[C@H]4C[C@@H](O)[C@H](O)[C@@H](C)O4)[C@@H](C)O2)cccc1C3=O [LANDOMYCIN O],,,,,,,,,,Toxic,
,C[C@@H]1O[C@@H](O[C@@H]2C[C@H](c3ccc4c(c3O)C(=O)C3=C(C4=O)[C@@]4(O[C@H]5CC[C@H](O)[C@H](C)O5)C(=O)C[C@](C)(O)C[C@@]4(O)C=C3)O[C@H](C)[C@H]2O)CC[C@@H]1O[C@H]1C[C@@H](O)[C@H](O)[C@@H](C)O1,,,,,,,,,,Non-Toxic,
,COC(=O)C/C(C)=C\c1c(O)cc2c(c1O)C(=O)c1cccc(O)c1C2=O,,,inactive,inactive,inactive,inactive,inactive,inactive,inactive,,Activity [5]: inactive; Activity [9]: inactive
,Cc1cc(O)c2c(c1)C[C@@H](O)C1=C2C(=O)c2cccc(O[C@H]3C[C@@H](O)[C@H](O[C@H]4C[C@@H](O[C@H]5CC[C@H](O[C@H]6C[C@@H](O)[C@H](O[C@H]7C[C@@H](O)[C@H](O)[C@@H](C)O7)[C@@H](C)O6)[C@H](C)O5)[C@H](O)[C@@H](C)O4)[C@@H](C)O3)c2C1=O [LANDOMYCIN V],,,,,,,,,,Toxic,

Compound,inhibition [1],IC50 [2] [nM],IC50 [3] [nM],Activity [4],Activity [6],Activity [7],Activity [8],Activity [10],Activity [11],Activity [12],Activity [13],further results
COc1cccc2c1C(=O)C1=C(C2=O)c2c(O)cc(C)cc2[C@@H](O)[C@H]1O,inactive,1880,320,inactive,inactive,inactive,inactive,inactive,inactive,inactive,Non-Toxic,
C[C@@H]1O[C@@H](O[C@H]2[C@H](O)C[C@H](c3ccc4c(c3O)C(=O)C3=C(C4=O)[C@@]4(O)C(=O)C[C@](C)(O[C@H]5CC[C@H](O[C@H]6C=CC(=O)[C@H](C)O6)[C@H](C)O5)C[C@@]4(O)C=C3)O[C@@H]2C)C=CC1=O [SAQUAYAMYCINS A],Active,< 500,< 500,,,,,,,,,Activity [14]: Toxic
C[C@@H]1O[C@@H](O[C@H]2CC[C@H](O[C@@]3(C)CC(=O)[C@]4(O)C5=C(C=C[C@]4(O)C3)C(=O)c3c(ccc([C@H]4C[C@H]6O[C@H]7CC(=O)[C@H](C)O[C@H]7O[C@H]6[C@@H](C)O4)c3O)C5=O)O[C@H]2C)C=CC1=O,Active,< 500,< 500,,,,,,,,,
